Results: ChEMBL document CHEMBL4316619 (Bioorg Med Chem Lett, 2019)
Active and inactive are the calls of the source. The rule behind the calls is not given here.

Legend:
[1] = (§1) Cytotoxicity against MDCK cells assessed as reduction in cell viability measured on day 5 by Celltiter-Glo luminescence assay; format: cell-based, Canis lupus familiaris; conditions: dog, MDCK cells
Outline: (§2)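 MDCK cells were infected with seasonal influenza A strains through NIAID resources and scored for protection from virus-induced cell death. Compounds were tested at four concentrations (0.8, 4, 20, 100 μM). EC50/EC90 (reduction of viral cell death) and CC50 (reduction of cell viability) were derived in μM, and SI50 = CC50/EC50.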

[2] = Stability of the compound in mouse liver microsomes assessed as parent compound remaining measured immediately; format: ADME, Microsome; conditions: read-out: Stability
Outline: (§3)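 Mouse liver microsomes; percent parent compound remaining measured at 0, 15 and 30 min.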

Influenza A virus H3N2 = assay: Antiviral activity against Influenza A virus (A/Brisbane/10/2007(H3N2)) infected in MDCK cells assessed as reduction in virus-induced cytopathic effect measured on day 5 by Celltiter-Glo luminescence assay; format: functional, organism-based; conditions: 120 h; outline: as §2
[3] = Stability of the compound in mouse liver microsomes assessed as parent compound remaining measured after 30 mins; format: ADME, Microsome; conditions: read-out: Stability; outline: as §3
[4] = Aqueous kinetic solubility of the compound; format: physicochemical; conditions: buffer
[5] = Stability of the compound in mouse liver microsomes assessed as parent compound remaining measured after 15 mins; format: ADME, Microsome; conditions: read-out: Stability; outline: as §3
Influenza A virus [6] = assay: Antiviral activity against Influenza A virus (A/California/7/2009(H1N1)) infected in MDCK cells assessed as reduction in virus-induced cytopathic effect measured on day 5 by Celltiter-Glo luminescence assay; format: functional, organism-based; conditions: 120 h; outline: as §2
Influenza A virus [7] = assay: Antiviral activity against Influenza A virus A/PR/8/34 (H1N1) infected in MDCK cells assessed as fold reduction in virus titer at 10 uM measured after 48 hrs by hemagglutination assay relative to control; format: functional, A/Puerto Rico/8/1934(H1N1)
Outline: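 MDCK cells were infected with A/PR/8/34 (H1N1) at MOI 0.1 and incubated with compound for 48 h. Supernatant virus was then quantified by hemagglutination assay and standard TCID50 analysis. The single-concentration screen used 10 μM and reports fold reduction in titer. Dose-response runs used triplicate cultures, with percent titer decrease back-calculated from TCID50.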

[8] = molecular target: Non-structural protein 1 (Influenza A virus (strain A/Puerto Rico/8/1934 H1N1)) (UniProt P03496); assay: Inhibition of NS1 in Influenza A virus A/PR/8/34 (H1N1) infected in MDCK cells assessed as restoration of protein-induced reduction in IFN-beta mRNA expression at 20 uM measured after 6 hrs by RT-PCR analysis; format: cell-based; conditions: Influenza A virus (A/Puerto Rico/8/1934(H1N1))
Chain of Non-structural protein 1 (Influenza A virus (strain A/Puerto Rico/8/1934 H1N1)) (P03496 whole entry): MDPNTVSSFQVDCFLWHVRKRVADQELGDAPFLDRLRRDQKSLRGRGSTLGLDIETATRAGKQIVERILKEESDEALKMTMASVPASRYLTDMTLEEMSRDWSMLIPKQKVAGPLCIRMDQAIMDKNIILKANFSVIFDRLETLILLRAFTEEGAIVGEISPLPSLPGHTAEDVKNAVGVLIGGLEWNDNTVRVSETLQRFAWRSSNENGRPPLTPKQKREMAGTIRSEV
Outline: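 MDCK cells infected with A/PR/8/34 at MOI 2 and incubated 6 h with compound at 20 μM. Cells harvested; IFN-β and β-actin mRNA detected by RT-PCR. Poly(I:C) lane serves as positive control for IFN-β induction.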

Influenza A virus [9] = assay: Effect on NS1 protein expression in Influenza A virus A/PR/8/34 (H1N1) infected in MDCK cells at 20 uM by Western blot analysis; format: functional, organism-based; conditions: A/Puerto Rico/8/1934(H1N1)
Outline: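 MDCK cells, uninfected or infected with A/PR/8/34, treated with DMSO or compound at 20 μM. NS1 protein detected by Western blot, with α-tubulin as loading control.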

MDCK [10] = assay: Cytotoxicity against MDCK cells assessed as reduction in cell viability measured after 48 hrs by CellTiter Glo assay; format: cell-based, Canis lupus familiaris; conditions: dog
Outline: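 MDCK cells were incubated with compound under the conditions of the 48 h replication assay. Cytotoxicity was read with the CellTiter-Glo ATP viability assay. Follow-up viability testing used 5, 10, 50 and 100 μM.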

[11] = molecular target: Non-structural protein 1 (Influenza A virus (strain A/Puerto Rico/8/1934 H1N1)) (UniProt P03496); assay: Inhibition of Influenza A virus A/PR/8/34 (H1N1) NS1 expressed in 293 cells assessed as increase in poly(I:C)-induced IFN-beta reporter activity treated 16 hrs […] measured after 24 hrs by luciferase reporter gene assay; format: cell-based; conditions: Influenza A virus (A/Puerto Rico/8/1934(H1N1))
Outline: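 293 cells co-transfected with a human IFN-β promoter-driven firefly luciferase reporter and NS1 expression constructs. At 16 h post-transfection, poly(I:C) 50 μg/mL plus compound (20 μM) or 1% DMSO added for a further 24 h; luciferase read by luminometer. Untransfected cells serve as baseline.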

[12] = molecular target: Luciferin 4-monooxygenase (Photinus pyralis) (UniProt P08659); assay: Effect on firefly luciferase activity expressed in 293 cells at 50 uM by luminescence assay; format: cell-based
Chain of Luciferin 4-monooxygenase (Photinus pyralis) (P08659 whole entry): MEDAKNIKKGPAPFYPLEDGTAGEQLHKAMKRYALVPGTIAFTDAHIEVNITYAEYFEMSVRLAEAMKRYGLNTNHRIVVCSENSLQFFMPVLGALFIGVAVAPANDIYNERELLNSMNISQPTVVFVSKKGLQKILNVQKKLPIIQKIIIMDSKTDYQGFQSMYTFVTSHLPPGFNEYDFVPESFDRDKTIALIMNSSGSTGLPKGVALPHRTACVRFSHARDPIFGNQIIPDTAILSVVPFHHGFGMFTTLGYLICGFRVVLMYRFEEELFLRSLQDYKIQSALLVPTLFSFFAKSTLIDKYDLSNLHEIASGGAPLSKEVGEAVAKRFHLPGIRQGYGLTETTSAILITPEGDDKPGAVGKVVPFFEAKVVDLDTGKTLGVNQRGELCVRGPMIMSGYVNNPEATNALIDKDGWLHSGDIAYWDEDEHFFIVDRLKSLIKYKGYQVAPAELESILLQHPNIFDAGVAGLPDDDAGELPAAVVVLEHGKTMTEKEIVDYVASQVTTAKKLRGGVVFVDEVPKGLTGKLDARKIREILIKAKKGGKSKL

Influenza B virus = assay: Antiviral activity against Influenza B virus (B/Brisbane/60/2008) infected in MDCK cells assessed as reduction in virus-induced cytopathic effect measured on day 5 by Celltiter-Glo luminescence assay; format: functional, organism-based
Saccharomyces cerevisiae = assay: Effect on growth of Yeast 9526-6-2 harboring pYES at 50 uM measured up to 60 hrs; format: organism-based; conditions: in vivo
Outline: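 Control yeast carrying empty pYES and NS1-expressing NS1-pYES strain grown with DMSO or compound at 50 μM. Growth measured as OD600 at 22, 42 and 60 h.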

[13] = Apparent permeability across apical to basolateral side in human Caco2 cells measured after 2 hrs; format: ADME, cell-based; conditions: caco-2, 2 h
Outline: (§4)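 Permeability was measured across Caco-2 monolayers in both directions, apical to basolateral and basolateral to apical. […] Runs were done with and without 3% BSA, and mass recovery (%) was reported for each direction. Efflux ratio = Papp B→A / Papp A→B.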

[14] = Toxicity in C57BL/6 mouse assessed as adverse effect at 30 mg/kg, ip; format: organism-based; conditions: in vivo
[15] = Toxicity in C57BL/6 mouse assessed as effect on lungs at 30 mg/kg, ip; format: organism-based; conditions: in vivo
[16] = AUClast in C57BL/6 mouse liver at 30 mg/kg, ip; format: ADME, organism-based; design: dose 30 mg/kg, time 0 - last, route intraperitoneal
Outline: (§5)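 Male C57BL/6 mice received a single intraperitoneal dose of 30 mg/kg (N=3). Compound concentrations were followed over time in plasma, liver and lung. Tmax, Cmax, terminal t1/2, AUClast and AUCINF were derived from the mean concentration-time profiles.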

[17] = AUClast in C57BL/6 mouse plasma at 30 mg/kg, ip; format: ADME, organism-based; design: dose 30 mg/kg, route intraperitoneal, time 0 - last; outline: as §5
[18] = Terminal half life in C57BL/6 mouse plasma at 30 mg/kg, ip; format: ADME, organism-based; conditions: C57BL/6, mouse, plasma, read-out: beta t1/2 (converted)
Outline: (§6)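 Male C57BL/6 mice, single intraperitoneal 30 mg/kg dose, N=3. Plasma, liver and lung concentrations followed over time to give concentration-time profiles, from which Tmax, Cmax, terminal t1/2, AUClast and AUCINF were derived.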

[19] = AUC (infinity) in C57BL/6 mouse lung at 30 mg/kg, ip; format: ADME, organism-based; design: dose 30 mg/kg, route intraperitoneal, time infinity; outline: as §5
[20] = Tmax in C57BL/6 mouse lung at 30 mg/kg, ip; format: ADME, organism-based; outline: as §6
[21] = Tmax in C57BL/6 mouse plasma at 30 mg/kg, ip; format: ADME, organism-based; conditions: C57BL/6, mouse, plasma, read-out: Tmax; outline: as §6
[22] = AUC (infinity) in C57BL/6 mouse plasma at 30 mg/kg, ip; format: ADME, organism-based; design: dose 30 mg/kg, route intraperitoneal, time infinity; outline: as §5
[23] = Toxicity in C57BL/6 mouse assessed as effect on liver at 30 mg/kg, ip; format: organism-based; conditions: in vivo
[24] = Terminal half life in C57BL/6 mouse liver at 30 mg/kg, ip; format: ADME, organism-based; conditions: read-out: beta t1/2 (converted); outline: as §6
[25] = Terminal half life in C57BL/6 mouse lung at 30 mg/kg, ip; format: ADME, organism-based; conditions: read-out: beta t1/2 (converted); outline: as §6
[26] = Apparent permeability across basolateral to apical side in human Caco2 cells measured after 2 hrs; format: ADME, cell-based; conditions: caco-2, 2 h; outline: as §4
[27] = Cmax in C57BL/6 mouse plasma at 30 mg/kg, ip; format: ADME, organism-based; design: dose 30 mg/kg, route intraperitoneal; conditions: C57BL/6, mouse, plasma, read-out: Cmax; outline: as §5
[28] = AUClast in C57BL/6 mouse lung at 30 mg/kg, ip; format: ADME, organism-based; design: dose 30 mg/kg, route intraperitoneal, time 0 - last; outline: as §5
[29] = Tmax in C57BL/6 mouse liver at 30 mg/kg, ip; format: ADME, organism-based; outline: as §6
[30] = Cmax in C57BL/6 mouse lung at 30 mg/kg, ip; format: ADME, organism-based; design: dose 30 mg/kg, route intraperitoneal; outline: as §5
[31] = Cmax in C57BL/6 mouse liver at 30 mg/kg, ip; format: ADME, organism-based; design: dose 30 mg/kg, route intraperitoneal; outline: as §5
[32] = AUC (infinity) in C57BL/6 mouse liver at 30 mg/kg, ip; format: ADME, organism-based; design: dose 30 mg/kg, time infinity, route intraperitoneal; outline: as §5
MDCK [33] = assay: as §1; format: cell-based, Canis lupus familiaris; conditions: dog, mdck; outline: as §2

SMILES | CC50 at 5 day [1] [µM] | remaining at 0 min [2] [%] | EC50 (Influenza A virus H3N2) [µM] | EC90 (Influenza A virus H3N2) [µM] | remaining at 0.5 h [3] [%] | Kinetic_solubility [4] [µM] | remaining at 0.25 h [5] [%] | EC50 (Influenza A virus [6]) [µM] | EC90 (Influenza A virus [6]) [µM] | fold change (FC) (Influenza A virus [7]) | inhibition [8] | Activity (Influenza A virus [9]) | Activity (MDCK [10]) | inhibition [11] | Activity [12] | Activity (Influenza B virus) | Activity (Saccharomyces cerevisiae) | Papp [13] [×10⁻⁶ cm/s] | Papp [26] [×10⁻⁶ cm/s] | other results
Cc1ccc(-n2nc(C)c3c(-c4ccc(O)c(O)c4)c(C#N)c(N)nc32)cc1C | 24.5 to 39.3 | 100 | > 50 | > 50 | 64 | 11.6 | 78 | 1.2 | 3.4 | 256 | Active | inactive | Non-Toxic | Active | inactive | inactive | Non-Toxic |  |  | 
COc1cc(-c2ccnc3c2c(C)nn3-c2cccc(C(F)(F)F)c2)ccc1O | 24.5 to 49 | 100 |  |  | 16 | 1.7 | 25 |  |  |  |  |  | Non-Toxic |  |  |  | Non-Toxic | 0.13 | 0.38 | Activity [14]: Non-Toxic; Activity [15]: Non-Toxic; AUC(0-t) [16]: 119000 ng·h/mL; AUC(0-t) [17]: 5960 ng·h/mL; half-life [18]: 5.2 h; AUC(0-inf) [19]: 49100 ng·h/mL; Tmax [20]: 4.98 min; Tmax [21]: 4.98 min; AUC(0-inf) [22]: 5970 ng·h/mL; Activity [23]: Non-Toxic; half-life [24]: 5.3 h; half-life [25]: 5 h; Cmax [27]: 4470 ng/mL; AUC(0-t) [28]: 49100 ng·h/mL; Tmax [29]: 4.98 min; Cmax [30]: 36200 ng/mL; Cmax [31]: 64000 ng/mL; AUC(0-inf) [32]: 120000 ng·h/mL
COc1cc(-c2c(C#N)c(N)nc3c2c(C)nn3-c2ccc(F)cc2)ccc1O | 24.7 to 48.3 | 100 | 10.1 | > 50 | 60 | 3 | 74 | 2.1 | 4.6 | 256 | Active | inactive | Non-Toxic | Active | inactive | inactive | Non-Toxic |  |  | 
CCOc1cc(-c2c(C#N)c(O)nc3c2c(C)nn3-c2ccc(F)cc2)ccc1O |  |  | 47.6 | > 50 |  |  |  | 1.7 | 4.9 | 2 |  |  | Non-Toxic |  |  | inactive |  |  |  | CC50 (MDCK [33]): > 50 µM
Cc1nn(-c2ccc(Cl)cc2)c2nc(N)c(C#N)c(-c3ccc(O)c(O)c3)c12 | 20.4 to 31.9 | 100 | > 50 | > 50 | 90 | 1.9 | 93 | > 50 | > 50 | 256 | Active | inactive | Non-Toxic | Active | inactive | inactive | Non-Toxic | 0.34 | 2.64 | 
